Changes are numbered by the printed parent chain.
Assays:
[1] = target: T1, Hv1 WT (Homo sapiens, UniProt Q96D96); type: cell-based
T1 sequence (Q96D96 1-273): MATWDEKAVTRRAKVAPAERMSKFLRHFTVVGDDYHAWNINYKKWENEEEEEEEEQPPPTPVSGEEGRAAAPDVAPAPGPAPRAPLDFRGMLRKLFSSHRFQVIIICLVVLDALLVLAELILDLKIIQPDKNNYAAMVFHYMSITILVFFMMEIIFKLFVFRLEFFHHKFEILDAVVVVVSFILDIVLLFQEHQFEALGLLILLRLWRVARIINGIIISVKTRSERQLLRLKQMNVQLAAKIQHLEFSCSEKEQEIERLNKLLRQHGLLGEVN
How it was run: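 WT channel in inside-out oocyte patches, symmetric pH 6.0, 22 ± 1°C. Holding −40 mV, depolarization to +120 mV; relative depolarization time td/(tr + td) of 0.1, 0.2, 0.3 or 0.5. 50 µM perfused into bath, then washed out. End-pulse current normalized. Decay fitted double-exponentially (τfast, τslow, weights, c∞); recovery fitted single-exponentially. n = 7, 7, 5, 8 per RDT; SEM.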

[2] = target: T1, Hv1 WT; test: G-V; type: cell-based
How it was run: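 Oocytes expressing WT channel (mRNA injected 1–3 d before). Inside-out patches at 22 ± 1°C; bath and pipette 100 mM Mes, 30 mM TEA methanesulfonate, 5 mM TEA chloride, 5 mM EGTA, pH 6.0. Steps to −20 to +130 mV, tails at −40 mV, with or without 50 µM in bath. G = (Itest − Itail)/(Vtest − Vtail), rundown-corrected via reference step. Boltzmann fit gave V1/2 and slope. ≥5 patches, SEM.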

[3] = target: T2, monomeric Hv1 (Homo sapiens, UniProt Q96D96); test: Inside-out patch time course of inhibition, monomeric Hv1 chimera; type: cell-based; conditions: 50 µM
T2 sequence (Q96D96 97-227 limits assumed): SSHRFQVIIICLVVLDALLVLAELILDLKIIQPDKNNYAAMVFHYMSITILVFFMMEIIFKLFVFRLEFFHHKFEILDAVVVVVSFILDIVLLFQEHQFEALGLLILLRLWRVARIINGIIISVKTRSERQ

[4] = target: T3, Hv1 D112E (Homo sapiens, UniProt Q96D96, D112E); test: Inside-out patch time course of inhibition, mutant channel; type: cell-based; conditions: 50 µM, RDT 0.1
T3 sequence (Q96D96 1-273 D112E): T1 sequence (Q96D96 1-273) with D112E
How it was run: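 Mutant channel expressed in oocytes. Inside-out patches, pH 6.0 both sides, 22 ± 1°C. Holding −40 mV, depolarizations to +120 mV at relative depolarization time 0.1 (2 s/20 s) to follow slow kinetics, with matched WT comparison. 50 µM perfused into bath. Isochronal end-pulse current, leak- and rundown-corrected. Decay fitted with a double-exponential function for fast and slow components.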

[5] = system: Hv1 R211A; test: Inside-out patch time course of inhibition, mutant channel; type: cell-based, human; conditions: 50 µM
How it was run: (§1)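 Xenopus oocytes injected with mutant-channel mRNA 1–3 d earlier, kept at 18°C in ND96. Inside-out patches at 22 ± 1°C in symmetric Mes/TEA solutions, pH 6.0. Held at −40 mV and pulsed to +120 mV at relative depolarization time 0.2 (3 s/15 s). 50 µM perfused into bath. End-pulse current leak- and rundown-corrected. Decay fitted double-exponentially (τfast, τslow, cfast, cslow); washout recovery single-exponentially (τoff).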

[6] = target: T4, Hv1 K157Q (Homo sapiens, UniProt Q96D96, K157Q); test: as above; type: cell-based; conditions: 50 µM
T4 sequence (Q96D96 1-273 K157Q): T1 sequence (Q96D96 1-273) with K157Q
How it was run: as §1

[7] = target: T5, Hv1 E171Q (Homo sapiens, UniProt Q96D96, E171Q); test: as above; type: cell-based; conditions: 50 µM
T5 sequence (Q96D96 1-273 E171Q): T1 sequence (Q96D96 1-273) with E171Q
How it was run: as §1

[8] = target: T6, Hv1 D174E (Homo sapiens, UniProt Q96D96, D174E); test: as above; type: cell-based
T6 sequence (Q96D96 1-273 D174E): T1 sequence (Q96D96 1-273) with D174E
How it was run: as §1

[9] = 50 μM, double-exponential fit, RDT 0.1-0.5

relative contribution of the slow component, cslow / (cfast + cslow) ([1]; 50 μM, RDT = 0.2): 0.51
τfast, time constant of fast component of inhibition [1, 9]: < 5 s
τslow, time constant of slow component of inhibition [1, 9]: > 40 s
τslow, RDTon = 0.1/τslow, RDTon = 0.5 ([1]; 50 μM, experimental): 1.15 ± 0.20
τoff, recovery from inhibition ([1]; after 50 µM, RDT = 0.2): 94 ± 7 s
τoff, time constant of recovery from inhibition ([1]; after 50 μM, single-exponential fit, RDT 0.1-0.5): ≥ 80 s
shift to more positive potentials in the V1/2 of activation ([2]; 50 μM, pHi = pHo = 6.0): ~15 mV
slope of G-V curve in the presence of inhibitor ([2]; 50 µM, pHi = pHo = 6.0 (11 ± 1 without HIF)): 13 ± 1 mV
V1/2 of G-V curve in the presence of inhibitor ([2]; 50 µM, pHi = pHo = 6.0 (53 ± 3 mV without HIF)): 68 ± 2 mV
extent of inhibition compared with WT [3]: not reduced
fast component of the inhibition process [4]: eliminated
slow component of the inhibition process [4]: unaffected
reduction of the extent of inhibition vs WT [6]: 46%
τslow [6]: > 200 s
reduction of the extent of inhibition vs WT [7]: 46%
τslow ([7]; too slow to be accurately quantified): > 200 s
reduction of the extent of inhibition vs WT ([8]; 50 µM): 35%
τslow ([8]; 50 µM, too slow to be accurately quantified): > 200 s
τoff, recovery from inhibition ([8]; after 50 µM, RDT = 0.2): 37 ± 6 s
SMILES: Cc1[nH]c(N)nc1CCC(=O)c1cc(F)cc(F)c1 [HIF, 3-(2-amino-5-methyl-1H-imidazol-4-yl)-1-(3,5-difluorophenyl)propan-1-one]
higher inhibition (decreased steady-state remaining current) vs WT [5]: 15%
reduction in τslow vs WT [5]: 64%

Reference: publication PMC8263925 (The Journal of General Physiology, 2021)
